Assay results as given in ChEMBL document CHEMBL3997768, “The synthesis and antistaphylococcal activity of dehydroabietic acid derivatives: modifications at C12 and C7” (2017).
In brackets after ≈: the same amount, converted by molar mass. Activity calls are given as the source filed them. How the calls were made is not given here.

Tests used:
Assay type in all cases: functional
[1] = system: Staphylococcus aureus; assay: Antibacterial activity against Staphylococcus aureus Newman after 18 hrs by two fold serial dilution method
Procedure, shortened: (§1)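 Strains were grown overnight at 37 °C in TSB without antibiotic, diluted 1000-fold, and grown 2–3 h to A600 0.6. They were then diluted 1:400 in fresh TSB. Compounds in DMSO were two-fold serially diluted to a final 0.39–50 and mixed with an equal volume of bacteria. A600 was read after 18 h. MIC is the lowest concentration inhibiting growth. Triplicate; vancomycin and tetracycline were positive controls.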

[2] = system: Staphylococcus aureus; assay: Antibacterial activity against aminoglycosides/tetracycline-resistant Staphylococcus aureus NRS-1 after 18 hrs by two fold serial dilution method; details: NRS-1, 18 h
Procedure, shortened: (§2)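 Strains grown overnight at 37 °C in TSB without antibiotic. Cultures were diluted 1000-fold, grown at 37 °C for 2–3 h to A600 0.6, then diluted 1:400 in fresh TSB. Equal volumes of bacteria and two-fold serial DMSO dilutions (final 0.39–50) were mixed. A600 was read after 18 h. MIC was the lowest concentration inhibiting growth. Run in triplicate, with vancomycin and tetracycline controls.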

[3] = system: Staphylococcus aureus; assay: Antibacterial activity against erythromycin-resistant Staphylococcus aureus NRS-70 after 18 hrs by two fold serial dilution method; details: NRS-70, 18 h; procedure, shortened: as §2
[4] = system: Staphylococcus aureus; assay: Antibacterial activity against oxacillin/tetracycline-resistant Staphylococcus aureus NRS-100 after 18 hrs by two fold serial dilution method; details: NRS-100, 18 h; procedure, shortened: as §2
[5] = system: Staphylococcus aureus; assay: Antibacterial activity against gentamicin-resistant Staphylococcus aureus NRS-108 after 18 hrs by two fold serial dilution method; details: NRS-108, 18 h; procedure, shortened: as §2
[6] = system: Staphylococcus aureus; assay: Antibacterial activity against linezolid-resistant Staphylococcus aureus NRS-271 containing phage type E-MRSA after 18 hrs by two fold serial dilution method; details: NRS-271, 18 h; procedure, shortened: as §2
[7] = system: Escherichia coli; assay: Antibacterial activity against Escherichia coli AB1157 at 50 ug/ml after 18 hrs by two fold serial dilution method; procedure, shortened: as §1

| SMILES | MIC [1] [µM] | MIC [2] [µM] | MIC [3] [µM] | MIC [4] [µM] | MIC [5] [µM] | MIC [6] [µM] | Activity [7] |
| --- | --- | --- | --- | --- | --- | --- | --- |
| CC(C)c1cc2c(cc1Br)[C@@]1(C)CCC[C@@](C)(C(=O)O)[C@@H]1C/C2=N\OCCCNC(=O)c1cc(Br)cs1 | 1.91 to 3.82 (≈ 1.25 to 2.5 µg/mL) | 4.78 to 9.55 (≈ 3.13 to 6.25 µg/mL) | 1.91 to 2.38 (≈ 1.25 to 1.56 µg/mL) | 4.78 (≈ 3.13 µg/mL) | 2.38 to 3.82 (≈ 1.56 to 2.5 µg/mL) | 2.38 to 3.82 (≈ 1.56 to 2.5 µg/mL) | inactive |
| CC(C)c1cc2c(cc1Br)[C@@]1(C)CCC[C@@](C)(C(=O)O)[C@@H]1C/C2=N\OCCNC(=O)c1ccc(Br)s1 | 3.9 (≈ 2.5 µg/mL) | 4.89 to 9.76 (≈ 3.13 to 6.25 µg/mL) | 2.44 to 3.9 (≈ 1.56 to 2.5 µg/mL) | 4.89 (≈ 3.13 µg/mL) | 2.44 to 3.9 (≈ 1.56 to 2.5 µg/mL) | 2.44 to 3.9 (≈ 1.56 to 2.5 µg/mL) | inactive |
| CC(C)c1cc2c(cc1Br)[C@@]1(C)CCC[C@@](C)(C(=O)O)[C@@H]1C/C2=N\OCCCNC(=O)c1cccc(C(F)(F)F)c1 | 1.96 to 3.92 (≈ 1.25 to 2.5 µg/mL) | > 19.6 | 4.91 (≈ 3.13 µg/mL) | 4.91 (≈ 3.13 µg/mL) | 3.92 to 4.91 (≈ 2.5 to 3.13 µg/mL) | 3.92 to 4.91 (≈ 2.5 to 3.13 µg/mL) | inactive |
| CC(C)c1cc2c(cc1Br)[C@@]1(C)CCC[C@@](C)(C(=O)O)[C@@H]1C/C2=N\OCCCNC(=O)Cc1cccc(C(F)(F)F)c1 | 1.92 to 3.84 (≈ 1.25 to 2.5 µg/mL) | > 19.2 | 1.92 to 2.39 (≈ 1.25 to 1.56 µg/mL) | 3.84 to 4.8 (≈ 2.5 to 3.13 µg/mL) | 2.39 to 3.84 (≈ 1.56 to 2.5 µg/mL) | 2.39 to 3.84 (≈ 1.56 to 2.5 µg/mL) | inactive |
| CC(C)c1cc2c(cc1Br)[C@@]1(C)CCC[C@@](C)(C(=O)O)[C@@H]1C/C2=N\OCCCNC(=O)c1ccc(C(F)(F)F)cc1 | 1.96 to 3.92 (≈ 1.25 to 2.5 µg/mL) | 9.8 to 19.6 (≈ 6.25 to 12.5 µg/mL) | 1.96 to 2.45 (≈ 1.25 to 1.56 µg/mL) | 4.91 (≈ 3.13 µg/mL) | 2.45 to 3.92 (≈ 1.56 to 2.5 µg/mL) | 2.45 to 3.92 (≈ 1.56 to 2.5 µg/mL) | inactive |
| CC(C)c1cc2c(cc1Br)[C@@]1(C)CCC[C@@](C)(C(=O)O)[C@@H]1C/C2=N\OCCNC(=O)c1cccc(C(F)(F)F)c1 | 4.01 (≈ 2.5 µg/mL) | 5.02 (≈ 3.13 µg/mL) | 2.5 to 4.01 (≈ 1.56 to 2.5 µg/mL) | 5.02 (≈ 3.13 µg/mL) | 2.5 to 4.01 (≈ 1.56 to 2.5 µg/mL) | 2.5 to 4.01 (≈ 1.56 to 2.5 µg/mL) | inactive |
| CC(C)c1cc2c(cc1Br)[C@@]1(C)CCC[C@@](C)(C(=O)O)[C@@H]1C/C2=N\OCCCNC(=O)c1ccc(Cl)s1 | 2.05 to 4.1 (≈ 1.25 to 2.5 µg/mL) | 10.2 to 20.5 (≈ 6.25 to 12.5 µg/mL) | 2.56 to 4.1 (≈ 1.56 to 2.5 µg/mL) | 5.13 (≈ 3.13 µg/mL) | 2.56 to 4.1 (≈ 1.56 to 2.5 µg/mL) | 2.56 to 4.1 (≈ 1.56 to 2.5 µg/mL) | inactive |
| CC(C)c1cc2c(cc1Br)[C@@]1(C)CCC[C@@](C)(C(=O)O)[C@@H]1C/C2=N\OCCCNC(=O)c1cc2ccccc2s1 | 4 (≈ 2.5 µg/mL) | > 40 | > 40 | > 40 | > 40 | > 40 | inactive |
| CC(C)c1cc2c(cc1Br)[C@@]1(C)CCC[C@@](C)(C(=O)O)[C@@H]1C/C2=N\OCCCNC(=O)c1ccc[nH]1 | 4.48 (≈ 2.5 µg/mL) | 5.6 (≈ 3.13 µg/mL) | 2.79 to 4.48 (≈ 1.56 to 2.5 µg/mL) | 2.79 to 4.48 (≈ 1.56 to 2.5 µg/mL) | 2.79 to 4.48 (≈ 1.56 to 2.5 µg/mL) | 2.79 to 4.48 (≈ 1.56 to 2.5 µg/mL) | inactive |
| CC(C)c1cc2c(cc1Br)[C@@]1(C)CCC[C@@](C)(C(=O)O)[C@@H]1C/C2=N\OCCCNC(=O)c1ccc(Br)s1 | 1.91 to 3.82 (≈ 1.25 to 2.5 µg/mL) | > 19.1 | 2.38 to 3.82 (≈ 1.56 to 2.5 µg/mL) | 4.78 (≈ 3.13 µg/mL) | 2.38 to 3.82 (≈ 1.56 to 2.5 µg/mL) | 2.38 to 3.82 (≈ 1.56 to 2.5 µg/mL) | inactive |
